According to ChEMBL document CHEMBL1777697, “Imidazolone-amide bridges and their effects on tubulin polymerization in cis-locked vinylogous combretastatin-A4 analogues: synthesis and biological evaluation” (Bioorg Med Chem, 2011):
Active and inactive are the calls of the source. The rule behind the calls is not given here.

What follows are molecules tested on LoVo (assay: Cell cycle arrest in human LoVo cells assessed as accumulation at G2/M phase at 25 uM after 24 hrs using propidium iodide staining by flow cytometry relative to control). Conditions: not given.
Format: functional
Procedure, shortened: (§1)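 LOVO cells (10⁶) treated 24 h with compound; pelleted, fixed in citrate buffer, RNase A 20 min, then propidium iodide 20 min. DNA content read by flow cytometry to give percentage of cells per cycle phase, untreated cells as control.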

Row | SMILES | Activity [%]
1 | COc1ccc(NC(=O)c2[nH]c(=O)[nH]c2-c2cc(OC)c(OC)c(OC)c2)cc1N | 74

The molecules below were run on LoVo (assay: Cell cycle arrest in human LoVo cells assessed as accumulation at G2/M phase at 5 uM after 24 hrs using propidium iodide staining by flow cytometry (reference value: 13%)). Conditions: not given.
Format: functional
Procedure, shortened: as §1

Row | SMILES | Activity [%]
2 | COc1ccc(NC(=O)c2[nH]c(=O)[nH]c2-c2cc(OC)c(OC)c(OC)c2)cc1N | 28

What follows are molecules tested on CCRF-CEM (assay: Cytotoxicity against human CEM cells after 72 hrs by MTT assay). Conditions: not given.
Format: functional, cell-based
Procedure, shortened: (§2)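 Log-phase cells seeded at 40000–50000 cells/mL, attached overnight, then exposed to 10^-4–10^-9 M compound for 72 h at 37 °C, 5% CO₂. Viable cells measured by MTT, absorbance 570 nm. Triplicates in at least three independent assays; IC50 by nonlinear regression.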

Row | SMILES | IC50 [µM]
3 | COc1cc(-c2[nH]c(=O)[nH]c2C(=O)Nc2cccc(C)c2)cc(OC)c1OC | 0.18
4 | COc1ccc(NC(=O)c2[nH]c(=O)[nH]c2-c2cc(OC)c(OC)c(OC)c2)cc1N | 0.33
5 | COc1cc(-c2[nH]c(=O)[nH]c2C(=O)Nc2ccc(Cl)c(Cl)c2)cc(OC)c1OC | 12.1
6 | COc1cc(-c2[nH]c(=O)[nH]c2C(=O)Nc2cccc3ccccc23)cc(OC)c1OC | 11.9
7 | COc1cc(-c2[nH]c(=O)[nH]c2C(=O)Nc2ccc(C(C)(C)C)cc2)cc(OC)c1OC | 38.8
8 | COc1cc2c(c(OC)c1OC)-c1ccc(OC)c(=O)cc1[C@@H](NC(C)=O)CC2 [COLCHICINE] | 0.0172
9 | COc1ccc(NC(=O)c2[nH]c(=O)[nH]c2-c2cc(OC)c(OC)c(OC)c2)cc1OC | 4.19
10 | COc1ccc(NC(=O)c2[nH]c(=O)[nH]c2-c2cc(OC)c(OC)c(OC)c2)cc1 | 2.3
11 | COc1ccc(NC(=O)c2[nH]c(=O)[nH]c2-c2cc(OC)c(OC)c(OC)c2)cc1[N+](=O)[O-] | > 200
12 | COc1cc(-c2[nH]c(=O)[nH]c2C(=O)Nc2ccc(C)cc2)cc(OC)c1OC | 0.24
13 | COc1cc(-c2[nH]c(=O)[nH]c2C(=O)Nc2ccccc2)cc(OC)c1OC | 45.9
14 | COc1cc(-c2[nH]c(=O)[nH]c2C(=O)Nc2ccc(C)c(Cl)c2)cc(OC)c1OC | 2.11
15 | COc1cc(-c2[nH]c(=O)[nH]c2C(=O)Nc2cccc([N+](=O)[O-])c2)cc(OC)c1OC | > 200
16 | COc1cc(-c2[nH]c(=O)[nH]c2C(=O)Nc2ccc(Cl)cc2)cc(OC)c1OC | > 200
17 | COc1cc(-c2[nH]c(=O)[nH]c2C(=O)Nc2cc(C)cc(C)c2)cc(OC)c1OC | 19.4
18 | COc1cc(-c2[nH]c(=O)[nH]c2C(=O)Nc2cccc(Cl)c2)cc(OC)c1OC | 4.8

Species on record: Bos taurus
Test: Inhibition of bovine brain tubulin polymerization at 10 uM after 60 mins by turbidimetry analysis
Conditions: not given

Row | SMILES | inhibition
19 | COc1cc(-c2[nH]c(=O)[nH]c2C(=O)Nc2cccc(C)c2)cc(OC)c1OC | Active
20 | COc1ccc(NC(=O)c2[nH]c(=O)[nH]c2-c2cc(OC)c(OC)c(OC)c2)cc1N | Active
21 | COc1ccc(NC(=O)c2[nH]c(=O)[nH]c2-c2cc(OC)c(OC)c(OC)c2)cc1[N+](=O)[O-] | inactive
22 | COc1cc(-c2[nH]c(=O)[nH]c2C(=O)Nc2ccc(C)cc2)cc(OC)c1OC | Active

These molecules were tested on LoVo (assay: Cytotoxicity against human LoVo cells after 72 hrs by MTT assay). Conditions: not given.
Format: functional, cell-based
Procedure, shortened: as §2

Row | SMILES | IC50 [µM]
23 | COc1cc(-c2[nH]c(=O)[nH]c2C(=O)Nc2cccc(C)c2)cc(OC)c1OC | 0.62
24 | COc1ccc(NC(=O)c2[nH]c(=O)[nH]c2-c2cc(OC)c(OC)c(OC)c2)cc1N | 3.4
25 | COc1cc(-c2[nH]c(=O)[nH]c2C(=O)Nc2ccc(Cl)c(Cl)c2)cc(OC)c1OC | 4.93
26 | COc1cc(-c2[nH]c(=O)[nH]c2C(=O)Nc2cccc3ccccc23)cc(OC)c1OC | 3.46
27 | COc1cc(-c2[nH]c(=O)[nH]c2C(=O)Nc2ccc(C(C)(C)C)cc2)cc(OC)c1OC | 34
28 | COc1cc2c(c(OC)c1OC)-c1ccc(OC)c(=O)cc1[C@@H](NC(C)=O)CC2 [COLCHICINE] | 0.101
29 | COc1ccc(NC(=O)c2[nH]c(=O)[nH]c2-c2cc(OC)c(OC)c(OC)c2)cc1OC | 11.9
30 | COc1ccc(NC(=O)c2[nH]c(=O)[nH]c2-c2cc(OC)c(OC)c(OC)c2)cc1 | 35.6
31 | COc1ccc(NC(=O)c2[nH]c(=O)[nH]c2-c2cc(OC)c(OC)c(OC)c2)cc1[N+](=O)[O-] | 43.9
32 | COc1cc(-c2[nH]c(=O)[nH]c2C(=O)Nc2ccc(C)cc2)cc(OC)c1OC | 4.67
33 | COc1cc(-c2[nH]c(=O)[nH]c2C(=O)Nc2ccccc2)cc(OC)c1OC | 77.6
34 | COc1cc(-c2[nH]c(=O)[nH]c2C(=O)Nc2ccc(C)c(Cl)c2)cc(OC)c1OC | 5.46
35 | COc1cc(-c2[nH]c(=O)[nH]c2C(=O)Nc2cccc([N+](=O)[O-])c2)cc(OC)c1OC | 35
36 | COc1cc(-c2[nH]c(=O)[nH]c2C(=O)Nc2ccc(Cl)cc2)cc(OC)c1OC | 110
37 | COc1cc(-c2[nH]c(=O)[nH]c2C(=O)Nc2cc(C)cc(C)c2)cc(OC)c1OC | 23.4
38 | COc1cc(-c2[nH]c(=O)[nH]c2C(=O)Nc2cccc(Cl)c2)cc(OC)c1OC | 3.62

What follows are molecules tested on MDA-MB-435 (assay: Cytotoxicity against human MDA-MB-435 cells after 72 hrs by MTT assay). Conditions: MDA-MB-435, 72 h.
Format: functional, cell-based
Procedure, shortened: as §2

Row | SMILES | IC50 [µM]
39 | COc1cc(-c2[nH]c(=O)[nH]c2C(=O)Nc2cccc(C)c2)cc(OC)c1OC | 0.76
40 | COc1ccc(NC(=O)c2[nH]c(=O)[nH]c2-c2cc(OC)c(OC)c(OC)c2)cc1N | 0.62
41 | COc1cc(-c2[nH]c(=O)[nH]c2C(=O)Nc2ccc(Cl)c(Cl)c2)cc(OC)c1OC | 19.2
42 | COc1cc(-c2[nH]c(=O)[nH]c2C(=O)Nc2cccc3ccccc23)cc(OC)c1OC | 9.32
43 | COc1cc(-c2[nH]c(=O)[nH]c2C(=O)Nc2ccc(C(C)(C)C)cc2)cc(OC)c1OC | 32.2
44 | COc1cc2c(c(OC)c1OC)-c1ccc(OC)c(=O)cc1[C@@H](NC(C)=O)CC2 [COLCHICINE] | 0.0073
45 | COc1ccc(NC(=O)c2[nH]c(=O)[nH]c2-c2cc(OC)c(OC)c(OC)c2)cc1OC | 4.87
46 | COc1ccc(NC(=O)c2[nH]c(=O)[nH]c2-c2cc(OC)c(OC)c(OC)c2)cc1 | 17.4
47 | COc1ccc(NC(=O)c2[nH]c(=O)[nH]c2-c2cc(OC)c(OC)c(OC)c2)cc1[N+](=O)[O-] | > 240
48 | COc1cc(-c2[nH]c(=O)[nH]c2C(=O)Nc2ccc(C)cc2)cc(OC)c1OC | 0.63
49 | COc1cc(-c2[nH]c(=O)[nH]c2C(=O)Nc2ccccc2)cc(OC)c1OC | 40.4
50 | COc1cc(-c2[nH]c(=O)[nH]c2C(=O)Nc2ccc(C)c(Cl)c2)cc(OC)c1OC | 8.34
51 | COc1cc(-c2[nH]c(=O)[nH]c2C(=O)Nc2cccc([N+](=O)[O-])c2)cc(OC)c1OC | 44.2
52 | COc1cc(-c2[nH]c(=O)[nH]c2C(=O)Nc2ccc(Cl)cc2)cc(OC)c1OC | 152
53 | COc1cc(-c2[nH]c(=O)[nH]c2C(=O)Nc2cc(C)cc(C)c2)cc(OC)c1OC | 33.8
54 | COc1cc(-c2[nH]c(=O)[nH]c2C(=O)Nc2cccc(Cl)c2)cc(OC)c1OC | 4.77
